Screening data as filed in PubChem BioAssay.
Only some compounds are listed: those with a hit (about 2% of all), similar ones and a draw of the others.
CASP6 VEID inh: human caspase-6 inhibitors, primary screen, biochemical, VEID-R110 fluorescence, single point, set 2. inhibition, % at 12.5 µM. AID 686996, 2013. 350,000 compounds, 0.53% hits. P55212. purified caspase-6, Z-VEID-R110 cleavage fluorescence;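 active = mean inhibition across replicates at least about 35%, with every replicate also reaching that limit, limit read from the data; inconclusive = only one of the two criteria met; inactive = neither criterion met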;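 also: 0% = median of neutral control wells and 100% = no fluorescence left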
Target sequence (P55212 24-179 limits assumed): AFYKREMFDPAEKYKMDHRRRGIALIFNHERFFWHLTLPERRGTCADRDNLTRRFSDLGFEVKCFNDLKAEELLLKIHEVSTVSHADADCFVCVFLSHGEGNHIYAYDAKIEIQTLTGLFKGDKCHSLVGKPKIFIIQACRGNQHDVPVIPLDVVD
Target sequence (P55212 194-293 limits assumed): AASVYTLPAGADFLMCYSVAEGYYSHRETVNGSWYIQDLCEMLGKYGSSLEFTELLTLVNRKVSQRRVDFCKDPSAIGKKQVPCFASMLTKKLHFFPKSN
CaV13 FRET inh: Primary screen for inhibitors of IQ motif and Ca2+-dependent inactivation inhibitor domain binding in CACNA1D, Förster resonance energy transfer in living cells, …; HEK cells, CFP/YFP FRET ICDI-IQ, plate reader, 10 min; percent FRET-ratio fall versus neutral wells; AID 743397; inhibition, % at 12.3 µM; 340,000 compounds, 0.098% hits;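 active = mean replicate inhibition of at least 30% and at least 1% of replicates passing that level; inconclusive = only one of the two criteria is met; inactive = neither criterion is met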;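 also: 0% = median of the neutral control wells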
XiGFP reactiv: activators of inactive X chromosome reactivation, primary screen, imaging, XiGFP fibroblasts, GFP high-content imaging, set 2 | AID 743238, 2013 | 360,000 compounds, 0.055% hits | activation, % at 7.58 µM | XiGFP mouse fibroblasts, % GFP-positive cells imaging, 3 d; cells co-treated with 5-aza-dC sensitizer; scaled so ellipticine positive control = 100%;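 active = mean normalized replicate activation at least 10% and every replicate at or above 10%; inconclusive = only one of the two criteria met; inactive = mean below 10% and not all replicates reach 10%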;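 also: 0% = median of on-plate neutral control wells and 100% = ellipticine 6 µM median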
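System: 68-5-11 XiGFP fibroblast line | Buffer or medium: DMEM containing 5-aza-dC | Compound: Single point | Times: Compounds 3 days, fix/stain 15 min at room temperature | Benchmarks: Positive control ellipticine, 6 µM final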
FN deposit inh: inhibitors of fibronectin matrix deposition, primary screen, AH1F cells, Alexa488-fibronectin fluorescence, plate reader; inhibition, % at 12.6 µM; AH1F fibroblasts, overnight; AID 743247, 2014; 350,000 compounds, 0.086% hits;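 active = mean inhibition across replicates of 30% or more, regardless of how many single replicates reach that level; inconclusive = mean under 30% yet at least half of replicates reach 30%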;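 also: positive control wells lacked labelled fibronectin entirely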
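Test system: AH1F fibroblast monolayer depositing Alexa488-labelled fibronectin into matrix. Input: 10000 cells per well. Technique: fluorescence, ex 485 nm, em 525 nm. Buffer or medium: DMEM plus 2% serum, read in PBS. Timing: 1 h cell adhesion before compound, then overnight fibronectin incubation. Compound: single dose, pinned. Read-out basis: inhibition from reduced deposited-fibronectin fluorescence.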
DENV2 CPE: inhibitors of DENV2 cytopathic effect, primary screen, cell-based, plate reader, single concentration. DENV2-infected cells, cytopathic effect rescue. CPE inhibition, % at 9.99 µM. 350,000 compounds, 1.7% hits; in the data active = CPE inhibition above about 20%, passing the limit was not always enough; inconclusive = no clear call, values can overlap the other calls; tested in BHK-21 cells;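 also: 0% = median of neutral control wells and 100% = median of positive control wells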
The depositor's hits bear a star; ? = inconclusive; / = no result given; ! = not active in a repeat.

SMILES	CASP6 VEID inh	CaV13 FRET inh	XiGFP reactiv	FN deposit inh	DENV2 CPE
CN1C(=O)c2cc(NC(=O)c3ccc(C#N)cc3)ccc2OC[C@H]2O[C@@H](CC(=O)NC3Cc4ccccc4C3)CC[C@@H]21	0	/	0	-1	75*
Cc1cc(C)cc(OCC(=O)N/N=C/c2ccco2)c1	-2	-1	0	5	2
COc1ccc([C@H]2C=C(C(=O)N3CCN(Cc4ccc5c(c4)OCO5)CC3)O[C@@H](OCc3ccc(CO)cc3)C2)cc1	1	/	/	/	?
CC(=O)CSc1ccc(-c2nc3cc(C)c(C)cc3[nH]2)cn1	-2	-19	0	-1	27*
CCCNC(=O)OC1CC2CC1[C@H]1CCCCN1C2=O (stereo partly drawn)	2	-5	0	-5	29*
Cc1cc(C)c(C(=O)N(C)C2CCCN(Cc3ccccc3F)C2)o1 (stereo not drawn)	2	/	1	/	37*
CCOc1cc(OCC)cc(C(=O)N2CCC[C@H]2C(=O)N2CCC[C@H]2C(=O)NCc2ccc(F)cc2F)c1	-1	-10	0	-1	8
CC(C)NC(=O)N(C)C[C@H]1Oc2ncc(-c3ccccc3F)cc2C(=O)N([C@H](C)CO)C[C@@H]1C	1	/	1	/	1
CC(C)C(=O)N1CCN(c2ccccc2NC(=O)c2cccc3ccccc23)CC1	60*	-2	0	-13	0
CC(=O)N1[C@@H](CO)[C@@H](c2ccc(-c3ccc(C#N)cc3)cc2)C12CN(C(=O)C1CC1)C2	4	/	0	0	8
O=C(Cc1ccccn1)N1CC(=O)N2[C@H](CO)[C@H](c3ccc(C#CC4CC4)cc3)[C@@H]2C1	-1	/	0	/	40*
Cc1ccc(S(=O)(=O)N(C)C[C@@H]2OCCCC[C@@H](C)Oc3ccc(NC(=O)Nc4ccccc4)cc3C(=O)N([C@H](C)CO)C[C@H]2C)cc1	0	/	0	7	-5
N#Cc1cccc(-c2ccc([C@H]3[C@@H](CO)N4CCCCN(C(=O)Nc5ccccc5)C[C@@H]34)cc2)c1	2	/	0	/	5
C[C@H]1CN(C)C(=O)c2cccc([N+](=O)[O-])c2O[C@@H]1CN(C)C(=O)OC(C)(C)C	/	/	0	0	/
CO[C@@H]1CN(C)C(=O)c2cc(NC(=O)C3CCC3)ccc2OC[C@@H](C)N(Cc2ccncc2)C[C@H]1C	2	/	0	12	14
CC(C)(O)C#Cc1ccc([C@@H]2[C@H](CO)N3CCCCN(S(C)(=O)=O)C[C@@H]23)cc1	-1	/	0	3	37*
O=C(C[C@@H]1CC[C@H]2[C@@H](COC[C@H](O)CN2Cc2ccccc2F)O1)N[C@H]1CCN(Cc2ccccc2)C1	-2	/	0	-13	5
CCOC(=O)[C@H]1[C@H]2COc3cc(OC)ccc3[C@@H]2N2C(=O)CN(Cc3ccco3)C(=O)[C@@]12C	-2	-9	0	-12	30*
COc1ccc(S(=O)(=O)Nc2ccc3c(c2)C(=O)N([C@@H](C)CO)C[C@@H](C)[C@@H](CN(C)C(=O)Nc2ccc(C(F)(F)F)cc2)O3)cc1	1	/	-1	4	-7
O=C(Nc1ccc2c(c1)[C@H]1C[C@H](CC(=O)N3CCOCC3)O[C@@H](CO)[C@H]1O2)C1CCC1	/	/	0	0	-9
Cc1ccc(C)c(SCC(=O)OCC(=O)c2ccco2)c1	54*	-10	/	/	-2
COc1ccc(CN(C)C[C@@H]2OCCCC[C@H](C)Oc3ccc(NC(=O)CCCN(C)C)cc3C(=O)N([C@H](C)CO)C[C@@H]2C)cc1	1	/	0	/	-2
C[C@H]1CN([C@@H](C)CO)S(=O)(=O)c2ccc(Br)cc2O[C@H]1CN(C)Cc1ccc(F)cc1	1	-3	0	6	41*!
CCN1C(=NCCc2c[nH]c3ccccc23)N[C@@H](c2ccccc2)[C@H](C(=O)OC)[C@H]1C	/	-5	0	-10	27*
O=C(Nc1ccc2oc(=O)ccc2c1)c1ccc(-c2cccc(Cl)c2)o1	1	-15	0	3	0
SMILES	CASP6 VEID inh	CaV13 FRET inh	XiGFP reactiv	FN deposit inh	DENV2 CPE
CCCCNC(=O)c1nn2c(C(F)(F)F)cc(-c3ccccc3)nc2c1Br	-3	-5	0	-2	38*
CC(=O)N(C1=C(N2CCOCC2)C(=O)c2ccccc2C1=O)c1ccc(C(=O)O)cc1	70*	-6	0	-3	1
N#Cc1c(SCC(=O)Nc2cccc(F)c2)sc2c(O)cc(=O)[nH]c12	44*	-3	0	-6	-2
CCCNC(=O)N1[C@H](C#N)[C@@H](c2ccccc2C2=CCCC2)[C@@H]1CO	0	/	0	-2	23*
CC(=O)c1ccc(N2CCN(S(=O)(=O)c3ccc4c(c3)C(Cl)(Cl)C(=O)N4)CC2)cc1	10	-7	0	-6	2
O=C(NCc1ccco1)C1CCCN(c2ncnc3c2nc2n3CCCCC2)C1 (stereo not drawn)	-1	-16	0	4	25*
CCCNC(=O)C[C@@H]1C[C@H]2c3cc(NC(=O)CN(C)C)ccc3O[C@H]2[C@@H](CO)O1	/	/	0	3	65*
O=C(C[n+]1ccsc1)c1ccccc1	1	-3	0	3	31*
CCCNC(=O)N1[C@@H](CO)[C@@H](c2ccccc2)[C@@H]1CNC(C)=O	-1	/	0	1	-6
C[C@@H]1CN([C@@H](C)CO)C(=O)c2cc(NC(=O)CCCN(C)C)ccc2O[C@@H](C)CCCCO[C@@H]1CN(C)S(=O)(=O)c1ccccc1	-2	/	0	6	31*
COc1cc(/C=C2\C(=N)N3N=C(C)SC3=NC2=O)cc(OC)c1OCCOc1ccccc1C	1	-3	0	1	-7
COCC(=O)N1C[C@@H](C)[C@H](OC)CN(C)C(=O)c2ccc(NC(=O)c3ccccc3)cc2OC[C@H]1C	0	/	0	3	14
C[C@@H]1CCCCO[C@@H](CN(C)C(=O)Nc2cccc3ccccc23)[C@H](C)CN([C@H](C)CO)C(=O)c2cc(NS(=O)(=O)c3cn(C)cn3)ccc2O1	/	/	0	/	-11
COCc1cn(CC[C@H]2CC[C@@H](NC(=O)CCN3CCCCC3)[C@@H](CO)O2)nn1	0	/	0	4	9
COCCOC(=O)N1C(=O)[C@@]2(c3cc(C#CCC(C(=O)OC)C(=O)OC)ccc31)[C@H](c1ccccc1OCCO)N1[C@H](c3ccccc3)[C@H](c3ccccc3)OC(=O)[C@H]1[C@@H]2C(=O)NC[C@H](O)c1ccccc1	-1	/	/	/	30*
Cn1cnc(S(=O)(=O)N2C[C@@H](O)COC[C@@H]3O[C@@H](CC(=O)NCc4cc(F)cc(F)c4)CC[C@H]32)c1	1	/	0	-1	14
COc1ccc(S(=O)(=O)Nc2ccc3c(c2)C(=O)N([C@@H](C)CO)C[C@@H](C)[C@H](CN(C)S(=O)(=O)c2cccs2)OCCCC[C@H](C)O3)cc1	0	/	0	3	26*
